ChEMBL document CHEMBL4406810, “Modifications on the Amino-3,5-dicyanopyridine Core To Obtain Multifaceted Adenosine Receptor Ligands with Antineuropathic Activity” (J Med Chem, 2019)
The source made the active and inactive calls.

Tests used:
[1] = Half life in human plasma at 1 uM by LC-MS/MS analysis; type: ADME, cell-free
Summary of the method: (§1)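 Analyte spiked at 1 µM into human plasma or heparinized Sprague-Dawley male rat plasma (or PBS). Incubated at 37°C for 0, 30, 60, 120 min in triplicate. Internal standard added, centrifuged, dried, reconstituted. Quantified by LC-MS/MS (ESI negative, MRM) against a 0–1 µM calibration. Half-life from concentration-time profile.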

Mus musculus [2] = experiment: (§2) Antinociceptive activity in CD-1 albino mouse model of oxaliplatin-induced neuropathic pain assessed as increase in licking latency at 10 mg/kg, po treated on day 15 post oxaliplatin treatment and measured at 15 to 60 mins post dose in presence of nonspecific nAChR antagonist mecamylamine by cold plate test; type: functional, organism-based
Summary of the method: (§3)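 Oxaliplatin neuropathy in male CD-1 mice (2.4 mg/kg i.p., 10 injections, days 1-14). Day 15: mecamylamine 2 mg/kg i.p. or methyllycaconitine 6 mg/kg i.p. given 15 min before the oral dose. Cold plate (4 °C) licking/lifting latency with 60 s cut-off, measured over time after dosing. 10 mice/group, two sets.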

Mus musculus [3] = experiment: Antinociceptive activity in CD-1 albino mouse model of oxaliplatin-induced neuropathic pain assessed as increase in licking latency at 10 mg/kg, po treated on day 15 post oxaliplatin treatment and measured at 15 to 60 mins post dose by cold plate test; type: functional, organism-based
Summary of the method: (§4)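 Male CD-1 mice (22–25 g) given oxaliplatin 2.4 mg/kg i.p. in 5% glucose on days 1-2, 5-9 and 12-14. On day 15, single oral dose (test compounds in 1% CMC). Cold plate at 4 °C, latency to paw licking or lifting, 60 s cut-off, read 15–60 min post dose. 10 mice/group in two sets. ANOVA with Bonferroni.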

[4] = target: T1, Adenosine receptor A2b (Homo sapiens) (UniProt P29275); experiment: Antagonist activity at human A2BR expressed in CHO cells assessed as inhibition of NECA-stimulated cAMP production at 1 uM by alphascreen assay relative to control; type: functional, cell-based
T1 sequence (whole entry): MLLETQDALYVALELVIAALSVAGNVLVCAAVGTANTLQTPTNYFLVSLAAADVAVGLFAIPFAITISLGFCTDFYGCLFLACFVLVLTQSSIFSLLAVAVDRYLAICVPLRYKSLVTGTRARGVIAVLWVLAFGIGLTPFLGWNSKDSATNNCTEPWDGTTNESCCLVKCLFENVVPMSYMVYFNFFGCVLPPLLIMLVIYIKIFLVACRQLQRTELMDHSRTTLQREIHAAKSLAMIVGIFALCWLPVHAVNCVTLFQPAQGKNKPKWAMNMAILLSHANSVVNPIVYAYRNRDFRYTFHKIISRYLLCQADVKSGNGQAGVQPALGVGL
Summary of the method: (§5)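 Compounds added at 1 nM to 1 µM final, with percent inhibition read at 1 µM. AlphaScreen cAMP read-out. IC50 by sigmoid non-linear regression. Four independent experiments in triplicate.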

Adenosine receptor A2b [5] = target: T2, Adenosine receptor A2b (Homo sapiens, UniProt P29275); experiment: Agonist activity at human A2B expressed in CHO cells assessed as stimulation of cAMP production by alphascreen assay; type: functional, cell-based
T2 sequence (P29275 whole entry): T1 sequence (whole entry)
Summary of the method: (§6)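 Compounds tested alone at final 1 nM to 1 µM. cAMP measured by AlphaScreen. Efficacy taken at 1 µM relative to NECA 1 µM (=100%). Four independent experiments in triplicate.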

Adenosine receptor A1 [6] = target: T3, Adenosine receptor A1 (Homo sapiens, UniProt P30542); experiment: Displacement of [3H]DPCPX from human A1AR expressed in CHO cell membranes measured after 90 mins by scintillation counting method
T3 sequence (P30542 whole entry): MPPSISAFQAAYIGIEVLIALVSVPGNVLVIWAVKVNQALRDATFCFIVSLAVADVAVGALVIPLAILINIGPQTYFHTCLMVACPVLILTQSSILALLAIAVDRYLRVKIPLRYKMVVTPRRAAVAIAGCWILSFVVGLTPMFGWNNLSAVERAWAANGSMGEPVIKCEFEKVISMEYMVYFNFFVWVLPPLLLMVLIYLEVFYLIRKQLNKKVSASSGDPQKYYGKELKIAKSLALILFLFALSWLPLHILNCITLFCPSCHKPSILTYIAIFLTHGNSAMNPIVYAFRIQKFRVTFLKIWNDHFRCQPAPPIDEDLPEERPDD
Summary of the method: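 Nonspecific binding with 1 µM DPCPX. GF/B filtration and scintillation counting. Ki by Cheng–Prusoff. Inhibition % at 1 µM. Four experiments in triplicate.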

CHO = experiment: Effect on cAMP level in wild-type CHO cells at 0.001 to 1 uM by alphascreen assay; type: functional, cell-based; details: Cricetulus griseus
Summary of the method: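 Compounds at 1 nM to 1 µM final concentrations. cAMP quantified with AlphaScreen kit. Four independent experiments, each in triplicate.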

Adenosine receptor A2a [7] = target: T4, Adenosine receptor A2a (Homo sapiens, UniProt P29274); experiment: Displacement of [3H]ZM241385 from human A2AR expressed in CHO cell membranes measured after 60 mins by scintillation counting method
Summary of the method: (§7)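 Nonspecific binding defined with 1 µM ZM241385. Filtered on GF/B, scintillation counted. Ki by Cheng–Prusoff. Percent inhibition at 1 µM. Four experiments in triplicate.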

Adenosine receptor A3 = target: T5, Adenosine receptor A3 (Homo sapiens, UniProt P0DMS8); experiment: Displacement of [125I]ABMECA from human A3R expressed in CHO cell membranes measured after 120 mins by scintillation counting method
T5 sequence (P0DMS8 whole entry): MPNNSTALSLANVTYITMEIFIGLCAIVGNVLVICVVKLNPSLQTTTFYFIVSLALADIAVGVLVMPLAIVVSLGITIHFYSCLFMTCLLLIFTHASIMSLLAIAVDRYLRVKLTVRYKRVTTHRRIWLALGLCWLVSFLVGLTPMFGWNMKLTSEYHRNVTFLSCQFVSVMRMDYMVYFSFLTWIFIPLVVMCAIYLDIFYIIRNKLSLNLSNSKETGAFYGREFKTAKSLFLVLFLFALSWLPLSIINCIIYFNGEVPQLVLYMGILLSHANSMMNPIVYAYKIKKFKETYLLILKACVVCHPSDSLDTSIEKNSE
Summary of the method: (§8)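 Nonspecific binding with 1 µM AB-MECA. GF/B filtration and counting. Ki via Cheng–Prusoff. Percent inhibition at 1 µM. Four experiments in triplicate.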

Adenosine receptor A1 [8] = target: T3, Adenosine receptor A1; experiment: Inverse agonist activity at human A1AR expressed in CHO cells assessed as increase in forskolin-stimulated cAMP production by alphascreen assay; type: functional, cell-based
Summary of the method: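 Compounds at 1 nM to 1 µM. cAMP rise measured by AlphaScreen. EC50 from sigmoid fit. Four independent experiments in triplicate.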

[9] = target: T6, Adenosine receptor A1 (Homo sapiens) (UniProt P30542); experiment: Inverse agonist activity at human A1AR expressed in CHO cells assessed as increase in forskolin-stimulated cAMP production by alphascreen assay relative to DPCPX; type: functional, cell-based
T6 sequence (whole entry): T3 sequence (P30542 whole entry)
Summary of the method: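 Compounds at 1 nM to 1 µM. cAMP rise measured by AlphaScreen. EC50 from sigmoid fit. […] Four independent experiments in triplicate.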

[10] = target: T1, Adenosine receptor A2b (Homo sapiens); experiment: Agonist activity at human A2B expressed in CHO cells assessed as stimulation of cAMP production at 1 uM by alphascreen assay relative to NECA; type: functional, cell-based; summary of the method: as §6
Mus musculus [11] = experiment: Antinociceptive activity in CD-1 albino mouse model of oxaliplatin-induced neuropathic pain assessed as increase in licking latency at 0.1 to 0.3 mg/kg, po treated on day 15 post oxaliplatin treatment and measured at 30 to 60 mins post dose by cold plate test; type: functional, organism-based; summary of the method: as §4
Mus musculus [12] = experiment: (§9) Antinociceptive activity in CD-1 albino mouse model of oxaliplatin-induced neuropathic pain assessed as increase in licking latency at 0.3 mg/kg, po treated on day 15 post oxaliplatin treatment and measured at 15 to 60 mins post dose by cold plate test; type: functional, organism-based; summary of the method: as §4
Mus musculus [13] = experiment: Antinociceptive activity in CD-1 albino mouse model of oxaliplatin-induced neuropathic pain assessed as increase in licking latency at 1 mg/kg, po treated on day 15 post oxaliplatin treatment and measured at 15 to 60 mins post dose by cold plate test; type: functional, organism-based; summary of the method: as §4
Adenosine receptor A2b [14] = target: T2, Adenosine receptor A2b; experiment: Antagonist activity at human A2BR expressed in CHO cells assessed as inhibition of NECA-stimulated cAMP production by alphascreen assay; type: functional, cell-based; summary of the method: as §5
Adenosine receptor A2a [15] = target: T4, Adenosine receptor A2a; experiment: Antagonist activity at human A2AR expressed in CHO cells assessed as inhibition of CGS21680-stimulated cAMP production by alphascreen assay; type: functional, cell-based
[16] = target: T7, Adenosine receptor A3 (Homo sapiens) (UniProt P0DMS8); experiment: Displacement of [125I]ABMECA from human A3R expressed in CHO cell membranes at 1 uM measured after 120 mins by scintillation counting method relative to control; summary of the method: as §8
T7 sequence (whole entry): T5 sequence (P0DMS8 whole entry)

[17] = Half life in Sprague-Dawley rat plasma at 1 uM by LC-MS/MS analysis; type: ADME, cell-free; summary of the method: as §1
Mus musculus [18] = experiment: Antinociceptive activity in CD-1 albino mouse model of oxaliplatin-induced neuropathic pain assessed as increase in licking latency at 0.1 to 0.3 mg/kg, po treated on day 15 post oxaliplatin treatment and measured at 15 to 45 mins post dose by cold plate test; type: functional, organism-based; summary of the method: as §4
Mus musculus [19] = experiment: as §2, with “0.3” for “10”; type: functional, organism-based; summary of the method: as §3
Mus musculus [20] = experiment: as §9, with “dose in presence of alpha7 nAChR antagonist methyllycaconitine” for “dose”; type: functional, organism-based; summary of the method: as §3
Mus musculus [21] = experiment: Antinociceptive activity in CD-1 albino mouse model of oxaliplatin-induced neuropathic pain assessed as increase in licking latency at 0.01 to 0.3 mg/kg, po treated on day 15 post oxaliplatin treatment and measured at 15 to 45 mins post dose by cold plate test; type: functional, organism-based; summary of the method: as §4
Adenosine receptor A1 [22] = target: T3, Adenosine receptor A1; experiment: Antagonist activity at human A1AR expressed in CHO cells assessed as suppression of CCPA-induced inhibition of forskolin-stimulated cAMP production by alphascreen assay; type: functional, cell-based
Summary of the method: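 hA1 CHO cells in HBSS with HEPES, Ro 20-1724 (phosphodiesterase inhibitor), BSA and adenosine deaminase. Forskolin 5 µM with CCPA 1 nM. […] AlphaScreen detection. IC50 and Emax by sigmoid fit. Four independent experiments in triplicate.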

Adenosine receptor A2a [23] = target: T4, Adenosine receptor A2a; experiment: Displacement of [3H]ZM241385 from human A2AR expressed in CHO cell membranes at 1 uM measured after 60 mins by scintillation counting method relative to control; summary of the method: as §7

T4 sequence (P29274 whole entry): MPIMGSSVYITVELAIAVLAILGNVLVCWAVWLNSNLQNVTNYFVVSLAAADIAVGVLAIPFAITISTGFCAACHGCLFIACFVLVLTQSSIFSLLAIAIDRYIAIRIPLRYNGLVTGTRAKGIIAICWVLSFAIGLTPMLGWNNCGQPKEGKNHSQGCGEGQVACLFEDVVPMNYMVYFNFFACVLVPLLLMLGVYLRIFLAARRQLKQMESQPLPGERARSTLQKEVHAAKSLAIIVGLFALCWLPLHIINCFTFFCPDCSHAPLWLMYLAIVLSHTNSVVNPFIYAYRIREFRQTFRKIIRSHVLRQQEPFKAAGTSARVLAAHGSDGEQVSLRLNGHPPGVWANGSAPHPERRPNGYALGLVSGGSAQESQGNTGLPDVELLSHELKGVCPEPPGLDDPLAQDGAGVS

| SMILES | EC50 (Adenosine receptor A2b [5]) [nM] | Ki (Adenosine receptor A1 [6]) [nM] | Activity (CHO) | Ki (Adenosine receptor A2a [7]) [nM] | EC50 (Adenosine receptor A1 [8]) [nM] | Emax [9] [%] | Efficacy [10] [%] | IC50 (Adenosine receptor A2a [15]) [nM] | inhibition [16] [%] | also measured |
| --- | --- | --- | --- | --- | --- | --- | --- | --- | --- | --- |
| CCOC(=O)C(C)c1cccc(C(=O)c2ccccc2)c1 (stereo not drawn) |  |  |  |  |  |  |  |  |  | half-life at 1 µM [1]: 1.67 h |
| Cn1c(=O)c2c(ncn2C)n(C)c1=O |  |  |  |  |  |  |  |  |  | Activity (Mus musculus [2]): inactive; Activity (Mus musculus [3]): Active |
| N#Cc1c(N)nc(SCc2cccc(C(=O)O)c2)c(C#N)c1-c1ccco1 | > 1000 | 4.12 | inactive | 581 | 8.92 | 45 | 1 |  |  | inhibition [4]: 12%; Ki (Adenosine receptor A3): 611 nM; Activity (Mus musculus [11]): Active |
| N#Cc1c(N)nc(SCc2cccc(C(N)=O)c2)c(C#N)c1-c1ccco1 | > 1000 | 1.32 | inactive | 67 | 2.84 | 31 | 6 | 58 |  | Ki (Adenosine receptor A3): 326 nM; Activity (Mus musculus [12]): inactive; Activity (Mus musculus [13]): Active; IC50 (Adenosine receptor A2b [14]): 13 nM |
| COC(=O)c1cccc(CSc2nc(N)c(C#N)c(-c3ccco3)c2C#N)c1 | > 1000 | 7.22 | inactive | 68 | 1.43 | 35 | 7 | 313 | 26 | inhibition [4]: 25%; half-life at 1 µM [17]: ≥ 4 h; Activity (Mus musculus [18]): Active; Activity (Mus musculus [19]): inactive; Activity (Mus musculus [20]): inactive; half-life at 1 µM [1]: ≥ 4 h |
| N#Cc1c(N)nc(SCc2cccc(CO)c2)c(C#N)c1-c1ccco1 | > 1000 | 0.98 | inactive | 31 | 4.97 | 98 | 4 | 22 | 25 | Activity (Mus musculus [21]): Active; Activity (Mus musculus [19]): inactive; IC50 (Adenosine receptor A2b [14]): 152 nM; Activity (Mus musculus [20]): inactive |
| N#Cc1c(NCc2ccccc2)nc(SCCO)c(C#N)c1-c1ccco1 | > 1000 | 65 | inactive | 461 |  |  | 3 |  | 14 | IC50 (Adenosine receptor A1 [22]): 76 nM |
| N#Cc1c(NC2CC2)nc(SCCO)c(C#N)c1-c1ccco1 | > 1000 | 89 | inactive |  |  |  | 4 |  | 30 | IC50 (Adenosine receptor A1 [22]): 118 nM; inhibition (Adenosine receptor A2a [23]): 30% |
| CCOC(=O)[C@H](CCc1ccccc1)N[C@@H](C)C(=O)N1CCC[C@H]1C(=O)O |  |  |  |  |  |  |  |  |  | half-life at 1 µM [17]: 0.367 h |
